Bioassay records deposited in PubChem BioAssay by The Scripps Research Institute Molecular Screening Center.
FID counter: fluorescent intercalator displacement, NS3 helicase counter-screen. DNA fluorescent intercalator displacement, fluorescence. inhibition, % at 7.9 µM. 290,000 tested, 0.17% active. AID 1845; in the data active = inhibition above about 37%;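 note: higher means more ethidium bromide displaced from hairpin DNA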
PLC-gamma1 inh: PLC-gamma1 (human) inhibition, primary screen; P19174; purified PLC-gamma1, fluorogenic substrate, fluorescence; inhibition, % at 12.2 µM; 370,000 tested, 0.84% active; AID 720700
Target sequence (P19174 whole entry, looked up): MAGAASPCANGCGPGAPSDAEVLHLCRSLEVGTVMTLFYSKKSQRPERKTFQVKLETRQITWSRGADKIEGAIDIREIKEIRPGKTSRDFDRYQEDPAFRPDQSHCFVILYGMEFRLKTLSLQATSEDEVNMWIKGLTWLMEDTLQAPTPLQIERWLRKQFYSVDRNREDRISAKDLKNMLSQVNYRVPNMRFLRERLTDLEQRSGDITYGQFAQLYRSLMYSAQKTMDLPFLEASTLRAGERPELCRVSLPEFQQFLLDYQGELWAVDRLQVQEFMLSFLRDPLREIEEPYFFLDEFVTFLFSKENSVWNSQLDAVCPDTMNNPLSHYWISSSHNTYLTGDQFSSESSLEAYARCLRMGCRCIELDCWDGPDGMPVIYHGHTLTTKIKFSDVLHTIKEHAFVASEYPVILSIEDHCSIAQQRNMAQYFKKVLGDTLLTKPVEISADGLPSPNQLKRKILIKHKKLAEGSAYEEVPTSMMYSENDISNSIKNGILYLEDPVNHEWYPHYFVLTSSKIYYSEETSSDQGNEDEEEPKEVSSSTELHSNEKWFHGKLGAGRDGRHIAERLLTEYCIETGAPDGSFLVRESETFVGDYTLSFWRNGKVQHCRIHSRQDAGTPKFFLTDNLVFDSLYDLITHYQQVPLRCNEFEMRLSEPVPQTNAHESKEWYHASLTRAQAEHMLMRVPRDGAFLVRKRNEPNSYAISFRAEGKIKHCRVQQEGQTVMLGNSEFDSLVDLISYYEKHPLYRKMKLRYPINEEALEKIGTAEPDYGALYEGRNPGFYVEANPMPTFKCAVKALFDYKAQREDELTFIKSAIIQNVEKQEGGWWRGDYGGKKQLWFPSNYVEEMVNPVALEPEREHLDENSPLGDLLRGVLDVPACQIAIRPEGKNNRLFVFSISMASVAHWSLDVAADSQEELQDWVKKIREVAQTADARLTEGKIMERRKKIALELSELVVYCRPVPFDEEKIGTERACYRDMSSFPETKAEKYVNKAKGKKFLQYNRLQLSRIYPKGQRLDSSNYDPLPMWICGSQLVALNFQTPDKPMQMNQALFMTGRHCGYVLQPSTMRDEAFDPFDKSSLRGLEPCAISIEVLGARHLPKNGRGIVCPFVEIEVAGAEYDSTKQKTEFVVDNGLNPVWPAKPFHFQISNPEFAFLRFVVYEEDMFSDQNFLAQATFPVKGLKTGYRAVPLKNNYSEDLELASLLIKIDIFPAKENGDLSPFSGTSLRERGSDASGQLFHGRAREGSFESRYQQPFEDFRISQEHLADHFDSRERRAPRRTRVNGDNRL
Tn7 DDE FP: DD(E)-Tn7 binding inhibition, primary FP screen; P02675; FP displacement of FITC-Tn7 peptide from fibrin DD(E); 0% = median of compound wells per plate; inhibition, % at 8.3 µM; 370,000 tested, 0.13% active;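 active = inhibition above the mean of compounds falling within the control limits plus 3 SD of them, cut at about 14% in these data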
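Test system: human clot-derived fibrin DD(E) complex / Quantity: 2 µM final DD(E) protein / Incubation: 10 min plus 3 h, room temperature / Measured by: fluorescence polarization / Benchmarks: high control of 10 µM Aha-Tn7 peptide / Replicates: singlicate testing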
PLC-beta3 inh: PLC-beta3 (human) inhibition, primary screen; Q01970; Purified PLC-beta3, fluorogenic substrate, fluorescence; inhibition, % at 12.2 µM; 370,000 tested, 0.18% active; in the data active = inhibition above about 11%
Tn6 DDE FP: inhibitors of Tn6 peptide binding to human fibrin DD(E); AID 720509; inhibition, % at 8.3 µM; P02675; Fibrin DD(E) TRITC-Tn6 fluorescence polarization displacement; 370,000 tested, 0.21% active;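 active = inhibition above a per-campaign cutoff: mean of compounds within control limits plus 3 SD, cut at about 15% in these data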
PLCgamma1 ctr: PLC-gamma1 inhibition, counter-screen for PLC-beta3 hits | shares compounds with PLC-gamma1 inh | purified PLC-gamma1, fluorogenic substrate, fluorescence | inhibition, % at 12.3 µM | 3,300 tested, 3.1% active | AID 743258
PLCb3 confirm: human PLC-beta3 inhibition, confirmation; shares compounds with PLC-gamma1 inh; 3,300 tested, 1% active; inhibition, % at 12.3 µM; purified PLC-beta3, fluorogenic substrate fluorescence; in the data active = inhibition above about 11%
Large screens that a line does not name were inactive (follow-up assays come after a bar, where shown); ! = repeats disagree. The list is not random: actives were taken first. Their share in the collection is about 1.4%. Cut-off read from the data, not from the text of the source, unless noted: active = inhibition above about 9.5%; inactive = the rest.

CC1CCCCN1C(=O)CSc1nc2ccccc2n1CC(=O)N1CCc2ccccc21 (configuration not stated)	PLC-gamma1 inh 9.6 | PLCgamma1 ctr inactive | PLCb3 confirm inactive
COc1ccccc1NC(=O)C(C)OC(=O)CCNS(=O)(=O)c1cccc(C(F)(F)F)c1 (configuration not stated)	none (no result: FID counter)
Cc1onc(-c2ccccc2)c1CNS(=O)(=O)c1ccccc1	none
COc1cc2c(cc1OC)C(C)N(C(=O)Cn1ncc3c1-c1cc(C)ccc1OC3)CC2 (configuration not stated)	none
C=CCNc1cccc(Br)c1	PLC-beta3 inh 11 (no result: FID counter) | PLCgamma1 ctr inactive | PLCb3 confirm inactive
CCN(CC)c1ccc(/C=C(\C#N)c2ccccn2)cc1	none (no result: PLC-gamma1 inh, Tn7 DDE FP, PLC-beta3 inh, Tn6 DDE FP)
CCOCCCNC(=O)C(c1ccc(C)cc1)N(Cc1ccc2c(c1)OCO2)C(=O)CNC(C)=O (configuration not stated)	PLC-gamma1 inh 13 | PLCgamma1 ctr inactive | PLCb3 confirm inactive
O=C(c1cccnc1)N1CCCC(Nc2ccc(F)cc2)C1 (configuration not stated)	PLC-gamma1 inh 15 | PLCgamma1 ctr inactive | PLCb3 confirm inactive
Cc1ccc(OCC(=O)Nc2sc3c(c2C#N)CC(C)(C)NC3(C)C)cc1	PLC-gamma1 inh 10 | PLCgamma1 ctr inactive | PLCb3 confirm inactive
O=C(Cc1ccc(F)cc1)Nc1c(C(=O)N2CCN(c3ncccn3)CC2)oc2ccccc12	none
Cn1c(=O)c2c(nc(CN3CCN(CCO)CC3)n2Cc2ccccc2Cl)n(C)c1=O	PLC-gamma1 inh 12 | PLCgamma1 ctr inactive | PLCb3 confirm inactive
Cc1ccc(OCCn2ccnc2)c([N+](=O)[O-])c1	PLC-gamma1 inh 13 | PLCgamma1 ctr inactive | PLCb3 confirm inactive
CC1=C(C(=O)OC(C)C)C(C2CC=CCC2)NC(=O)N1 (configuration not stated)	PLC-gamma1 inh 12 | PLCgamma1 ctr inactive | PLCb3 confirm inactive
O=C(CN1CCN(C/C=C/c2ccccc2)CC1)Nc1cc([N+](=O)[O-])ccc1Cl	none
Cc1ccc(C)c(NC(=S)N2CCC(NC(=O)C3CCCCC3)CC2)c1	none
Cc1ccc(-n2nnnc2SCC(=O)Nc2ccc(N3CCN(C)CC3)cc2)c(C)c1	none
CC(=O)Nc1nnc(CCS(=O)(=O)c2ccc(C)c(C)c2)s1	PLC-gamma1 inh 13.6 | PLCgamma1 ctr inactive | PLCb3 confirm inactive
CCc1nc2ccc(C(=O)N(C)Cc3ccccc3)cn2c1N(C)CCCc1ccccc1	none (no result: FID counter)
COCCNCCCOc1ccc(Br)cc1Cl	PLC-gamma1 inh 11 | PLCgamma1 ctr 9.5 | PLCb3 confirm inactive
Nc1[nH][nH]c(=O)c1N=Nc1cccc(Cl)c1	PLC-gamma1 inh 11, PLC-beta3 inh 11 | PLCgamma1 ctr inactive | PLCb3 confirm inactive
COc1ccc(Cn2c(C)c(C)c(C#N)c2NC(=O)Nc2cccc(Cl)c2)cc1	none
COc1ccc(CNCCC(c2ccc(F)cc2)c2ccc(OC(C)C)cc2)cc1OC (configuration not stated)	FID counter 38, PLC-gamma1 inh 11 | PLCgamma1 ctr inactive | PLCb3 confirm inactive
O=C1CC(=O)Nc2ccccc2N1	none (no result: FID counter)
N#Cc1cccc(NC(=O)c2cc(C3CCCCN3C(=O)C3CC3)on2)c1 (configuration not stated)	none (no result: FID counter)
COc1cc(C=C2C(=O)C=CC2=O)ccc1O	PLC-gamma1 inh 30, PLC-beta3 inh 16 (no result: FID counter) | PLCgamma1 ctr inactive | PLCb3 confirm inactive
Cc1nn(-c2cccc(Cl)c2)c2nc(C(F)(F)F)[nH]c(=O)c12	none
Cc1ccc(NC(=O)CSc2nnc(-c3cnccn3)n2-c2ccccc2)cc1	none
CCCCn1cnc2c1c(=O)[nH]c(=O)n2CCCC	PLC-beta3 inh 11 | PLCgamma1 ctr inactive | PLCb3 confirm inactive
Cc1cccc(C(C#N)c2nc3ccccc3nc2C(F)(F)F)c1 (configuration not stated)	PLC-gamma1 inh 9.8 | PLCgamma1 ctr inactive | PLCb3 confirm inactive
O=C(c1ccc(CSc2nc3ccncc3[nH]2)cc1)N1CCN(c2cccc(Cl)c2)CC1	PLC-gamma1 inh 16.1 | PLCgamma1 ctr inactive | PLCb3 confirm inactive
Cc1c(Br)c(O)c(Br)c2sc(=O)oc12	PLC-gamma1 inh 9.9 | PLCgamma1 ctr inactive | PLCb3 confirm inactive
CC(C)Cc1cc(C(=O)Nc2cc(C(F)(F)F)ccc2Cl)no1	PLC-gamma1 inh 12 | PLCgamma1 ctr inactive | PLCb3 confirm inactive
C/C(=N/NC(=O)c1cccs1)c1cccc(N)c1	PLC-gamma1 inh 11 | PLCgamma1 ctr inactive | PLCb3 confirm inactive
NS(=O)(=O)c1ccc(NC(NC(=O)c2cccnc2)C(Cl)(Cl)Cl)cc1 (configuration not stated)	none
Cc1ccc(SCc2c(C#N)c3ccccc3n2C)cc1	none
NC(=O)CSc1nc2c(sc(=S)n2-c2ccccc2)c(=O)[nH]1	PLC-gamma1 inh 10 | PLCgamma1 ctr inactive | PLCb3 confirm inactive
CCCN(CC1CC1)S(=O)(=O)c1ccc(S(N)(=O)=O)cc1	PLC-gamma1 inh 12 | PLCgamma1 ctr inactive | PLCb3 confirm inactive
O=C(NCC(=O)N(c1cccnc1)C(C(=O)NC1CCCCC1)c1ccccc1F)c1ccco1 (configuration not stated)	PLC-gamma1 inh 11 | PLCgamma1 ctr inactive | PLCb3 confirm inactive
CCOc1ccc(C(C(=O)NC2CCCC2)N(CCOC)C(=O)CNC(=O)c2ccco2)cc1 (configuration not stated)	none
Cc1ccc(-n2nc3c(c2NC(=O)c2ccc4c(c2)OCO4)CS(=O)C3)cc1 (configuration not stated)	PLC-gamma1 inh 11 | PLCgamma1 ctr inactive | PLCb3 confirm inactive
COC(=O)c1ccc(Cn2c(C)c(C(=O)NCc3ccc(Cl)c(Cl)c3)sc2=O)o1	none (no result: FID counter)
Cc1ccc(C(=O)NC(=S)Nc2ccc(CN3CCOCC3)cc2)cc1	PLC-gamma1 inh 10 | PLCgamma1 ctr inactive | PLCb3 confirm inactive
Cc1onc(-c2ccc(Cl)cc2)c1-c1ccn(S(=O)(=O)c2ccccc2)n1	PLC-gamma1 inh 10.2 (no result: FID counter) | PLCgamma1 ctr inactive | PLCb3 confirm inactive
Cn1c(SCC(=O)NC2(C#N)CCCCC2)nnc1-c1cccnc1	PLC-gamma1 inh 12 | PLCgamma1 ctr inactive | PLCb3 confirm inactive
Nc1cc(=O)[nH]c(SCC(=O)Nc2cc(S(=O)(=O)N3CCOCC3)ccc2Cl)n1	none
COc1ccccc1/C=C/C(=O)OCC(=O)Nc1nnc(-c2ccccc2)o1	none (no result: FID counter)
CN(C)S(=O)(=O)c1ccc(C(=O)OCc2ccc([N+](=O)[O-])cc2)cc1	none
O=C(CN1CCCC1)NCC12CC3CC(CC(C3)C1)C2	PLC-gamma1 inh 10.5 | PLCgamma1 ctr inactive | PLCb3 confirm inactive
COc1ccccc1OCc1nnc(SCC(=O)Nc2ccc(C)cc2)n1C	none
O=C1CCCN1c1ccc(S(=O)(=O)Oc2cccc(Cl)c2)cc1[N+](=O)[O-]	PLC-gamma1 inh 9.6 | PLCgamma1 ctr inactive | PLCb3 confirm inactive
Cc1nc(Nc2ccc(S(N)(=O)=O)cc2)sc1C(=O)Nc1ccccc1	none
O=C(CCCN1C(=O)/C(=C\c2ccco2)SC1=S)Nc1ccc(O)cc1C(=O)O	PLC-gamma1 inh 9.6 | PLCgamma1 ctr inactive | PLCb3 confirm inactive
